Measurements taken from PMC3645320 (Biochimica et biophysica acta, 2011).
Where two headings read alike, the source gives them in different places.

Columns and labels:
[1] = target: W60dA human recombinant thrombin (Homo sapiens, UniProt P00734, W413A); test: HPLC-based kinetic assay of FXIII; assay type: biochemical; conditions: W60dA thrombin relative to WT thrombin
[2] = target: Y60aA human recombinant thrombin (Homo sapiens, UniProt P00734, Y410A); test: HPLC-based kinetic assay of FXIII; assay type: biochemical; conditions: Y60aA thrombin relative to WT thrombin
[3] = target: T1, L99A human recombinant thrombin (Homo sapiens, UniProt P00734, L459A); conditions: ref [37], cited from earlier work
[4] = target: T2, W215A human recombinant thrombin (Homo sapiens, UniProt P00734, W590A); conditions: W215A thrombin relative to WT thrombin; ref [37]; cited from earlier work
[5] = target: T3, E217A human recombinant thrombin (Homo sapiens, UniProt P00734, E592A); conditions: E217A thrombin relative to WT thrombin; ref [37]; cited from earlier work
[6] = target: T2, W215A human recombinant thrombin; test: HPLC-based kinetic assay of FXIII; assay type: biochemical; conditions: W215A thrombin relative to WT thrombin
[7] = target: T1, L99A human recombinant thrombin; test: HPLC-based kinetic assay of FXIII; assay type: biochemical; conditions: L99A thrombin relative to WT thrombin
[8] = target: T3, E217A human recombinant thrombin; test: HPLC-based kinetic assay of FXIII; assay type: biochemical; conditions: E217A thrombin relative to WT thrombin
Method in brief: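 Recombinant human E217A thrombin (over 90% active by hirudin titration) at 33.6 or 78.4 nM depending on peptide, acting on acetylated/amidated FXIII (28–41) segment peptides at 100–3000 μM. Conditions: 50 mM H3PO4, 100 mM NaCl, 0.1% PEG, pH 7.4, 25 °C. Timed aliquots quenched in 12.5% H3PO4. FXIII (28–37) product measured by RP-HPLC against a calibration curve.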

| Substance | decrease in kcat [1] | increase in Km [2] | decrease in kcat ([3]; L99A thrombin relative to WT thrombin) | Km and kcat (in words) ([3]; L99A thrombin, relative to WT thrombin or across the V34X series) | decrease in kcat/Km [4] | decrease in kcat [5] | increase in Km [5] | decrease in kcat [6] | Km (in words) [1] | decrease in kcat [7] | decrease in kcat/Km [6] | loss in kcat [8] |
| --- | --- | --- | --- | --- | --- | --- | --- | --- | --- | --- | --- | --- |
| Ac-TVELQGVVPRGVNL-NH2 [FXIII (28–41) V34 AP] | 3 fold | 2 fold | 3 fold | highest Km values of the IIa L99A series | 4 fold | ≤ 2 fold | 3–4 fold |  |  |  |  |  |
| Ac-TVELQGLVPRGVNL-amide (Ac-TVELQGLVPRGVNL-NH2) [FXIII (28–41) V34L AP] |  | 2 fold |  |  |  | ≤ 2 fold | 3–4 fold |  |  |  |  |  |
| Ac-TVELQGPVPRGVNL-NH2 [FXIII (28–41) V34P AP] | 1.3 fold |  |  |  |  |  |  | 2 fold |  |  |  |  |
| Ac-TVELQGFVPRGVNL-NH2 [FXIII (28–41) V34F AP] | 4 fold |  |  |  |  |  |  | 3 fold | comparable to that of WT thrombin | 2 fold | 3 fold | 2 fold |
